Compound activity as filed in PubChem BioAssay.
m5-HT2A agonist – mouse HTR2A agonism via beta-arrestin recruitment; activation, % at 7.6 µM; actives 0.66% (n = 360,000); CHO-K1 mHTR2A beta-arrestin complementation, luminescence; percent of 30 µM serotonin response; P35363;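 active means activation above a run cutoff, the mean activation of all tested compounds plus 3 SD, cut at about 14% in these data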;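 further: 0% = plate median of compound wells and 100% = 30 µM serotonin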
Target sequence (P35363 whole entry, looked up): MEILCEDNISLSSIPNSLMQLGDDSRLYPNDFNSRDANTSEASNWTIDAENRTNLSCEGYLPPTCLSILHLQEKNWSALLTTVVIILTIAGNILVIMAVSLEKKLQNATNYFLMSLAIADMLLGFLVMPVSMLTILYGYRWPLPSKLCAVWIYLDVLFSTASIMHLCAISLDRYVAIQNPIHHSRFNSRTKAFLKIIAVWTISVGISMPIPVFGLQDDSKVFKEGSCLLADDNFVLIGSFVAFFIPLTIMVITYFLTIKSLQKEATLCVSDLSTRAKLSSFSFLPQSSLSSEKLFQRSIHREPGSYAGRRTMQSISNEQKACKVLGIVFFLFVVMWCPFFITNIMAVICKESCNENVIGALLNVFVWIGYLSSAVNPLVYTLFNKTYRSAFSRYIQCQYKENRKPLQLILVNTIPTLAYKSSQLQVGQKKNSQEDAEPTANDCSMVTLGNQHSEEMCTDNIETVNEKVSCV
MC4R ag barr – activates human MC4R beta-arrestin recruitment; P32245; U2OS MC4R beta-arrestin complementation, luminescence; percent of melanotan II response, DMSO zero; activation, % at 8.9 µM; actives 0.98% (n = 360,000); AID 540308;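 active means activation above a per-plate cutoff, the mean activation of sample wells on that plate plus 3 SD, cut at about 8% in these data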
TMEM16A inh – mouse TMEM16A channel inhibition, primary screen. Q8BHY3. HEK293 TMEM16A/YFP iodide influx fluorescence, ionomycin. normalized B-score (activity score, 25-100; higher = stronger inhibition) at 10 µM. actives 1.2% (n = 310,000);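 active means ratio plate-corrected score three or more library SD toward inhibition, starting fluorescence score within five deviations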;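 further: score derived from kinetic fluorescence span divided by baseline fluorescence per well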
beta cell repl – MIN6 beta-cell proliferation induction; MIN6 cells proliferation, ATPlite luminescence, 48 h; cells starved in 0.2% serum; 100% = growth in 10% serum; proliferation, % at 10 µM; actives 0.29% (n = 330,000);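 active means compounds whose signal lies at least 3.5 SD above the mean of all wells on their plate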;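 further: 0% = DMSO-treated cells in low-serum medium and 100% = 10% serum control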
MC4R antag cAMP – antagonists of human melanocortin 4 receptor (MC4R) | inhibition, % at 6.5 µM | AID 540295 | actives 0.48% (n = 360,000) | MC4R-expressing cells, MTII-stimulated cAMP, LANCE TR-FRET | P32245;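 active means inhibition above its plate's cutoff, the mean of tested wells on that plate plus 3 SD, cut at about 29% in these data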;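 further: 0% = Melanotan II alone and 100% = Melanotan II plus saturating MCL0020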
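Test system: U2OS cells stably expressing human melanocortin 4 receptor (MC4R); also added: Melanotan II challenge; compound: 6.5 µM single dose; timing: 30-min compound preincubation, 1-h Melanotan II challenge, 1-h detection, room temperature; signal: Eu-cAMP/anti-cAMP TR-FRET, emission 671 nm; repeats: one well per compound, no replicates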
TMEM16A act – mouse TMEM16A channel activation, primary screen. B-score at 10 µM. actives 0.3% (n = 340,000). Q8BHY3. HEK293 TMEM16A/YFP-H148Q/I152L, iodide quench fluorescence; hits give low values;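 active means fluorescence-ratio B-score plate-corrected deviation score at least 3 library SD below zero, with starting fluorescence score within 5 deviations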;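 further: channel opened by trigger with iodide after compound preincubation; score built on the fluorescence ratio of max minus min over baseline; more negative score means more quench and so TMEM16A activation or potentiation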
U2OS cAMP counter – nonselective cAMP signaling inhibitor, MC4R antagonist counter-screen. shares compounds with MC4R antag cAMP. parental U2OS, forskolin cAMP, LANCE TR-FRET. inhibition, % at 6.5 µM. actives 26% (n = 1,600). AID 602193;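 active means mean inhibition over triplicates above the low-control well mean plus 3 SD, set per campaign, cut at about 13% in these data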;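 further: signal is single emission at 671 nm which falls as cellular cAMP rises; 0% = forskolin-stimulated wells and 100% = buffer without forskolin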
MC4R antag conf – human MC4R cAMP antagonism confirmation; shares compounds with MC4R antag cAMP; MC4R-expressing cells, MTII-stimulated cAMP, TR-FRET; inhibition, % at 6.5 µM; actives 27% (n = 1,600); AID 602195; in the data active means inhibition above about 29%;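 further: 0% = agonist stimulated wells alone and 100% = agonist stimulated wells plus saturating reference antagonist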
* marks the source's active call; other numbers are inactive results; i = inactive; x = no result given; + = active, no number. An excerpt weighted towards active compounds, which were near 3.4% of everything screened.

SMILES	m5-HT2A agonist	MC4R ag barr	TMEM16A inh	beta cell repl	MC4R antag cAMP	TMEM16A act	U2OS cAMP counter	MC4R antag conf
O=C(O)c1cnn(-c2nc(-c3ccc(Br)cc3)cs2)c1C(F)(F)F	5.6	-0.3	i	-1.9	32.2*	i	0.0	2.0
COc1ccc(C(C(=O)NC(C)(C)C)N(C(=O)CCC(=O)Nc2cc(C)on2)c2cc(C)cc(C)c2)cc1 (centres undefined)	4.1	-1.1	i	0.0	1.4	i	x	x
CSCCC(Nc1ncnc2ccc(Br)cc12)C(=O)O (centres undefined)	1.3	-0.3	i	-0.3	30.8*	i	8.2	12.4
Cc1nnc2n(-c3ccccc3)c(=O)c3c4c(sc3n12)CCCC4	4.8	-0.7	i	1.9	29.4*	i	0.1	16.3
CCOC(=O)c1cnc2ccccc2c1Nc1cccc(C(=O)O)c1	-0.3	0.2	i	-0.5	38.8*	i	13.4*	19.5
CN(c1ccc(OCC(=O)OCC(=O)Nc2ccccc2)cc1)S(=O)(=O)c1cccs1	-4.5	-0.6	i	0.0	30.6*	i	13.7*	36.7*
Cc1ccc(C2C(C(=O)c3cc4ccccc4o3)=C(O)C(=O)N2c2cc(C)on2)cc1 (centres undefined)	1.6	-1.1	i	2.0	31.9*	i	9.2	5.0
CC(=O)Nc1sc2c(c1C(c1ccc(F)cc1)N1CCOCC1)CCCC2 (centres undefined)	-6.2	2.1	i	0.0	29.5*	i	2.2	5.7
O=C(/C(=C/O)N=Nc1ccccc1)c1ccc(Cl)cc1	-1.3	2.0	i	-5.6	33.6*	i	5.7	9.2
CCCc1cc(=O)oc2cc(C)cc(OCC(=O)NCc3cccnc3)c12	-0.1	-1.0	i	0.0	5.4	i	x	x
CCc1nc(NCc2ccc3c(c2)OCO3)c2oc3ccccc3c2n1	-1.4	2.8	i	-4.3	2.7	i	x	x
O=C(Nc1ccc(S(=O)(=O)N2CCCC2)cc1)c1ccc(CN2CCc3ccccc3C2)cc1	-0.2	2.7	i	0.0	11.9	i	x	x
Nc1c(C(=O)Nc2ccc3c(c2)OCCO3)nnn1CCc1ccccc1	-2.0	0.3	i	-2.7	-13.4	i	x	x
O=C(CCc1nc(-c2ccccc2)c(-c2ccccc2)o1)OCc1ccc(Br)cc1	2.7	3.5	i	-3.6	2.7	i	x	x
O=C(O)c1cc(-c2ccc(Br)s2)nc2ccccc12	4.3	0.4	i	-5.4	+	i	185.3*	+
COC1=CC(=O)OC(c2cccc(C(F)(F)F)c2)C1 (centres undefined)	-0.4	x	x	x	x	x	x	x
O=C(OCc1ccccc1)N1CCC2CC1c1c(Cl)cccc12 (centres undefined)	1.2	2.6	x	x	29.5*	x	-1.6	-9.9
Cc1ccc(NC(=O)C2(C)CCN2C(=O)Cc2ccc(C(C)C)cc2)cc1 (centres undefined)	-0.5	0.5	x	x	10.7	x	x	x
CCC(C)NS(=O)(=O)c1ccc(S(=O)(=O)N(CCc2ccc(OC)c(OC)c2)Cc2cccs2)cc1 (centres undefined)	-9.4	-1.1	i	-4.9	32.3*	i	-10.1	-18.3
CN1C[C@@H](CO)O[C@@H](n2cnc3c(N4CCOCC4)ncnc32)C1	-4.6	-0.7	x	x	5.8	x	x	x
COC(=O)C1=C(N)Oc2cc(C)[nH]c(=O)c2C1c1ccccc1OC (centres undefined)	-1.2	-0.8	i	3.8	-4.2	i	x	x
CC(C)c1ccc(S(=O)(=O)Nc2ccc(-n3cnnn3)cc2)cc1	-8.1	-0.9	x	-3.0	7.5	i	x	x
CSCCC(NC(=O)c1cccc(C)c1)C(=O)OCC(=O)NC(=O)c1cccn1C (centres undefined)	-0.4	-1.1	i	0.2	10.5	i	x	x
CN1CCC(Oc2ccccc2Sc2ccc(C(F)(F)F)cc2)CC1	-5.2	-3.0	i	0.0	32.8*	i	0.6	31.5*
